Screening data (PubChem)
A selection: hits, their analogues and other compounds. The true share with any hit is near 1.5%.
CXCR6 inh – CXCR6 receptor inhibitors, primary screen, cell-based, beta-arrestin, luminescence, CHO-K1 PathHunter, 1536-well | C-X-C chemokine receptor type 6 (Homo sapiens), O00574 | AID 602244, 2012 | actives 0.36% (n = 360,000) | inhibition, % at 20 µM; in the data active means inhibition above about 34%, passing the limit was not always enough;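 further: antagonist mode with CXCL16 agonist at 10 nM final; 0% = 10 nM CXCL16 with DMSO and 100% = unstimulated wells without agonist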
Target sequence (O00574 whole entry, looked up): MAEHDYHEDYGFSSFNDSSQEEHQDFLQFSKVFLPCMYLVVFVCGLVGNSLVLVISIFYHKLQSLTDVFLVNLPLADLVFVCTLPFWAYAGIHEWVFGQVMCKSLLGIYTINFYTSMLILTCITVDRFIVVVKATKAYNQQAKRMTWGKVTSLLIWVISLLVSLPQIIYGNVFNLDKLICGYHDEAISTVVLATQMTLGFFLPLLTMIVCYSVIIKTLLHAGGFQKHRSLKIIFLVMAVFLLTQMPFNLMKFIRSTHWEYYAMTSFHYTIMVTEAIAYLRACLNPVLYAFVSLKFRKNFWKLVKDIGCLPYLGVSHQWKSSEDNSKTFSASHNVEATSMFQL
CCR6 antag – CCR6 receptor antagonists, primary screen, cell-based, CHO-K1, luminescence, beta-arrestin, uHTS. CHO-K1 CCR6 PathHunter beta-arrestin, CCL20-stimulated. inhibition, % at 20 µM. actives 0.49% (n = 340,000);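 active means compounds whose inhibition of the agonist-driven luminescence signal at 20 µM reaches about 50%, limit read from the data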;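 further: cells stimulated with CCL20 at 14 nM final; plate controls were DMSO with CCL20 for no effect and DMSO without agonist for full effect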
EBI2 antag – EBI2 receptor antagonists, beta-arrestin recruitment, primary screen, cell-based, luminescence, 7a,25-OHC stimulation, uHTS | G-protein coupled receptor 183 (Homo sapiens), P32249 | 7a,25-OHC stimulated | inhibition, % at 5 µM | actives 0.81% (n = 360,000) | AID 651636, 2012; in the data active means inhibition above about 38%;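 further: enzyme fragment complementation signal reports receptor beta-arrestin coupling in cells; 0% = agonist plus DMSO wells and 100% = wells without agonist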
Target sequence (P32249 whole entry, looked up, the tested form may be a part): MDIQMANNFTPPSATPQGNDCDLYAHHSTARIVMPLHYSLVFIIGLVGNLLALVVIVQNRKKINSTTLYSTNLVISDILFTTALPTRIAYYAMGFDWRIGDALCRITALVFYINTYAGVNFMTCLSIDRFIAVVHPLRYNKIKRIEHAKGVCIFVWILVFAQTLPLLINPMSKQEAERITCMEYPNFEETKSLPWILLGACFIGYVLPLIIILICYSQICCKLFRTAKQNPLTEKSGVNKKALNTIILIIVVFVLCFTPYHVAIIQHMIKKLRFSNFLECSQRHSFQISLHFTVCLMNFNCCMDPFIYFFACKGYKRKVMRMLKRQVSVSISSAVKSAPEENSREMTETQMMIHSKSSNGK
APJ antag – antagonists of human apelin receptor APJ, primary screen, CHO-K1 cells, beta-arrestin complementation, luminescence; P35414; inhibition, % at 20 µM; actives 0.32% (n = 330,000); AID 2521, 2010;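 active means inhibition above about 40% at 20 µM, limit read from the data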;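 further: cells challenged with 10 nM apelin-13 agonist together with compound; plate controls were apelin-13 plus DMSO wells for no effect and DMSO wells lacking apelin-13 for full effect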
APJ ag – agonists of human apelin receptor APJ, primary screen, CHO-K1 cells, PathHunter beta-arrestin, luminescence. 0% DMSO wells, 100% apelin. activation, % at 20 µM. P35414. actives 0.11% (n = 330,000);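 active means activation more than six SD over the plate average, tested at 20 µM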;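 further: 0% = DMSO alone and 100% = apelin-13 at 10 nM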
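Assay system: CHO-K1 APJ beta-arrestin complementation cell line / Compound: single test compound dose, 20 µM final, 1% DMSO / Times: overnight seeding, 90 min compound at 25 °C, 1 h detection / Technique: beta-gal luminescence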
EBI2 conf – EBI2 antagonist hit retest, beta-arrestin, confirmation, cell-based, single concentration, luminescence, 7a,25-OHC stimulation | shares compounds with EBI2 antag | 7a,25-OHC antagonism | inhibition, % at 5 µM | actives 29% (n = 2,400);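 active means inhibition of at least 50%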
EBI2 ag – EBI2 agonist activity of antagonist hits, confirmation, counter-screen for EBI2 antagonist project, cell-based, single concentration, agonist mode, luminescence | 2,400 tested, under 10 active | AID 652000, 2013 | activation, % at 5 µM | shares compounds with EBI2 antag | EBI2-expressing cells, 60 min; 0% vehicle, 100% 7α,25-dihydroxycholesterol control;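 active means activation of at least 50%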
bGal cs – E. coli beta-galactosidase enzyme inhibition, confirmation, counter-screen for EBI2 antagonist project, biochemical, luminescence, single concentration; shares compounds with EBI2 antag; purified beta-galactosidase, luminescent Galacton Star, 15 min; inhibition, % at 5 µM; actives 1% (n = 2,400); AID 652176, 2013;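 active means replicate-average signal at least 3 plate SD below neutral wells, shown as high inhibition, flagging enzyme-inhibiting false positives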;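 further: 0% = DMSO wells with enzyme and 100% = wells lacking enzyme; higher means stronger loss of beta-gal luminescence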
* marks the source's active call; other numbers are inactive results; / = no result given.

SMILES	CXCR6 inh	CCR6 antag	EBI2 antag	APJ antag	APJ ag	EBI2 conf	EBI2 ag	bGal cs
COc1ccc(C)cc1NS(=O)(=O)c1ccc(NC(=O)CN(c2cc([N+](=O)[O-])ccc2C)S(C)(=O)=O)cc1	3.4	10.7	14.9	-17.4	3.7	/	/	/
CCn1c(=O)c2c3c(sc2n2c(=S)[nH]nc12)CCC3	-15.9	9.1	-8.5	15.2	-3.3	/	/	/
CCOC(=O)N1CCN(C(=O)CNC2CCCCCCC2)CC1	2.7	13.2	45.1*	8.8	-4.5	10.6	0.5	4.3
CN(Cc1ccccc1C#N)S(=O)(=O)c1cccs1	-1.8	11.9	2.6	4.8	-1.9	/	/	/
COc1ccc(/C=N/Nc2cc(N3CCCC3)nc(N3CCCC3)n2)cc1	2.0	8.4	60.3*	19.1	-3.7	32.5	2.7	7.2
O=C(c1cc(-c2cccc(O)c2)on1)N1CCN(C(c2ccccc2)c2ccccc2)CC1	-1.3	8.4	90.3*	-0.2	-1.1	73.1*	-0.1	4.3
COc1ccccc1C(CNC(=O)c1cccc(S(=O)(=O)Nc2ccc(C)cc2)c1)N(C)C (stereo unspecified)	2.1	11.6	0.4	10.1	-0.9	/	/	/
Cc1ccc(S(=O)(=O)NNC(=O)c2ccoc2C)cc1	1.9	7.8	-6.7	-2.1	-5.7	/	/	/
Cc1ccc(Nc2nc(-c3cccnc3)cs2)cc1C	-4.2	8.3	48.9*	-29.1	1.5	56.1*	2.0	1.8
O=C(OCc1nnc(-c2ccc([N+](=O)[O-])cc2)o1)C1CCN(C(=O)c2ccc(Cl)cc2)CC1	-17.9	3.8	50.3*	-27.4	3.9	15.4	3.7	4.1
CCOc1ccc(NC(=O)C2CC(=O)N(C(C)C)C2)cc1 (stereo unspecified)	-2.9	-0.4	-10.1	1.4	-1.6	/	/	/
Cc1nn(-c2ccccc2)c(C)c1/C=N/NC(=O)c1cc(-c2ccc(Br)s2)[nH]n1	11.0	-5.7	59.1*	-8.7	-3.1	22.1	0.1	8.4
Cc1ccc(NCCc2ccc(C)nc2)cc1	-10.5	-12.9	47.2*	0.5	-4.4	20.9	0.9	9.6
Cc1ccc(S(=O)(=O)N2CCOCC2)cc1NC(=O)c1ccc(F)cc1F	-3.6	9.4	-8.1	4.5	-2.1	/	/	/
CN(C(=O)c1cccc(Nc2ccc(-c3ccc4c(c3)OCCO4)nn2)c1)C1CCCCC1	-0.6	-0.1	41.9*	-17.3	4.3	26.1	1.8	12.4
COc1ccccc1CC(=O)NCCN1CCCCC1	5.7	-13.1	2.7	6.7	-1.8	/	/	/
CCCOc1ccc(N2C(=O)CC(N(CCOC34CC5CC(CC(C5)C3)C4)C(C)=O)C2=O)cc1 (stereo unspecified)	-1.4	7.0	3.7	-20.5	-0.5	/	/	/
Cn1c(SCc2ccccn2)nnc1-c1ccccc1	-2.4	9.0	-6.0	12.1	-0.2	/	/	/
COc1ccc(CCNC(=O)COC(=O)Cc2cccc3ccccc23)cc1	-2.1	8.5	-2.8	-2.6	4.9	/	/	/
CCc1ccc(/C=C/C(=O)c2ccc(N3CCOCC3)cc2)cc1	-3.1	14.0	83.1*	14.8	-0.6	52.9*	0.4	3.2
O=C(c1ccc(Cl)cc1)N1CCN(CCOc2ccccc2)CC1	-2.5	7.2	45.6*	2.7	-5.4	10.7	0.6	4.8
O=C(CN1C(=O)NC2(CCCC2)C1=O)Oc1ccc2ccc(=O)oc2c1	-1.8	-8.4	6.7	-1.0	-4.3	/	/	/
Brc1cccc(Nc2nc(-c3cccnc3)cs2)c1	-11.6	-7.5	42.4*	-23.5	-1.7	45.0	1.8	1.6
O=C(NC(=S)Nc1ccccc1Cl)c1cncc(C#Cc2ccccc2)c1	30.8	46.0	15.4	29.0	-3.1	/	/	/
Cc1ccccc1C1(O)c2ccccc2-c2ccccc21	16.4	/	12.1	/	/	/	/	/
SMILES	CXCR6 inh	CCR6 antag	EBI2 antag	APJ antag	APJ ag	EBI2 conf	EBI2 ag	bGal cs
CCOC(=O)C1CCN(C(=O)/C=C/c2ccccc2OC)CC1	-4.4	6.7	21.8	2.0	-1.9	/	/	/
O=C(/C=C/c1cccs1)N1CCN(c2ccccc2F)CC1	7.7	3.5	49.6*	-19.5	-2.8	52.2*	-0.2	6.9
O=C(c1ccc(-n2cncn2)c([N+](=O)[O-])c1)N1CCN(S(=O)(=O)c2ccccc2Br)CC1	-13.8	-4.2	13.6	-20.5	4.7	/	/	/
Cc1ccc(C(=O)C2Oc3ccccc3C3CC(c4ccc(C)cc4)=NN23)cc1 (stereo unspecified)	2.5	12.2	17.4	5.2	3.8	/	/	/
CC(=O)OC[C@H]1O[C@@H](O/N=C/[C@@H](C)[C@H](OCc2ccccc2)C(C)C)[C@H](OC(C)=O)[C@@H](OC(C)=O)[C@@H]1OC(C)=O	/	/	/	5.9	0.0	/	/	/
CCOC(=O)C1CCN(C(=O)COc2ccc(Br)cc2Br)CC1	-6.1	6.8	44.3*	2.6	-3.8	15.0	1.0	6.8
COc1ccc(-n2c(Cc3cccn3C)nnc2SCC(=O)Nc2cc(Cl)ccc2OC)cc1	4.5	6.6	57.5*	18.7	-2.6	26.9	0.3	9.9
CCc1ccc2oc(C(=O)N3CCN(c4ccccc4OC)CC3)cc(=O)c2c1	-4.6	14.8	91.0*	4.0	-4.6	84.0*	-1.2	-14.4
CC(=O)c1nn(-c2ccc(Br)cc2)cc1C(=O)c1ccccc1	-1.1	4.8	52.2*	9.8	-5.1	42.6	-0.4	8.4
CCCCN(C(=O)NCCCCCCNC(=O)N(CCCC)C1CCS(=O)(=O)C1)C1CCS(=O)(=O)C1 (stereo unspecified)	-2.2	13.3	0.2	-3.5	-3.5	/	/	/
CSc1nc(O)c(C(c2ccc(O)cc2)c2c(O)nc(SC)[nH]c2=O)c(=O)[nH]1	-4.2	-14.9	-12.2	6.8	5.2	/	/	/
COC(=O)c1ccc(N2CCC(c3cc(-c4ccc(OC)cc4)n[nH]3)CC2)c([N+](=O)[O-])c1	10.3	25.8	49.5*	4.9	-2.9	6.2	-0.2	6.0
